Experimental data taken from ChEMBL document CHEMBL1127577, “Identification of tricyclic analogs related to ellagic acid as potent/selective tyrosine protein kinase inhibitors” (J Med Chem, 1994).
“And” between values parts separate entries of the source, which are not always exact repeats. Equal values may be shown once.

Columns and labels:
[1] = molecular target: Proto-oncogene tyrosine-protein kinase Src (Homo sapiens, UniProt P12931); experiment: Tested for in vitro inhibitory activity against tyrosine protein kinase pp60 c-src
Method in brief: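 pp60c-src purified from human platelet membrane vesicles by anti-src immunoaffinity chromatography. Reaction stopped after 45 min with 5% phosphoric acid; nitrocellulose filter capture. Six inhibitor concentrations in triplicate; IC50 from mean of ≥2 determinations.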

[2] = molecular target: cAMP-dependent protein kinase (PKA) (Homo sapiens, UniProt P22694+P17612+P22612); experiment: In vitro inhibitory activity against protein kinase A; format: protein assay, unidentified
Method in brief: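 PKA catalytic subunit, 0.8 unit/assay, with Kemptide (LRRASLG) at 10 µg/mL. Buffers and procedure as for the src assay: 50 mM HEPES pH 7.4, 0.015% Brij 35, 0.1 mM EDTA, [γ-32P]ATP transfer, phosphoric acid stop, filter capture. Six inhibitor concentrations in triplicate; IC50 from mean of ≥2 determinations.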

[3] = Reaction rate parameter value for phosphate with transfer with respect to ATP
Method in brief: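 Platelet pp60c-src, same peptide-phosphorylation assay run at four ATP levels (5, 50, 400 µM, 2 mM), six inhibitor concentrations in triplicate at each. Apparent KM and Vmax shifts used to pick an inhibition model; data fitted for KM, Vmax and KI, with fit quality given as RMS. Values from a representative experiment with substrate-only controls.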

Sequence of Proto-oncogene tyrosine-protein kinase Src (P12931 2-536 limits assumed): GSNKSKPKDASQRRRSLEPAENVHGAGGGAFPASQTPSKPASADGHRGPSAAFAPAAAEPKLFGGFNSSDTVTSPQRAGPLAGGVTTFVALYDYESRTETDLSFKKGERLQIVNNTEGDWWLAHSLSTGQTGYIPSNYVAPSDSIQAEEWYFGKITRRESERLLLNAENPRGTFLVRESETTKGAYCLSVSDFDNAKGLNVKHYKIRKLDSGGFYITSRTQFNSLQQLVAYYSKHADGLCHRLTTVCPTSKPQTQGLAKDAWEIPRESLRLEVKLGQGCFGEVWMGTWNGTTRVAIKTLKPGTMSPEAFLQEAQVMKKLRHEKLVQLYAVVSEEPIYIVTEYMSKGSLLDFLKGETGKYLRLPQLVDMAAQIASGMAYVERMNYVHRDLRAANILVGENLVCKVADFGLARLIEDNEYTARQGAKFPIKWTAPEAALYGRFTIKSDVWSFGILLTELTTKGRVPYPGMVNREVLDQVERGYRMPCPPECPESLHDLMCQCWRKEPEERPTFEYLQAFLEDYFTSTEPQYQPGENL

| Compound | IC50 [1] | IC50 [2] | Ki [3] | Km [3] |
| --- | --- | --- | --- | --- |
| O=C(c1ccc(Br)cc1)n1c2cc(O)c(O)cc2c2ccc(O)c(O)c21 | 1.4 µM | 4.2 µM |  |  |
| Oc1cc2c3ccc(O)c(O)c3n(CCCc3ccccc3)c2cc1O | 0.5 µM | 0.5 µM |  |  |
| O=S(=O)(c1ccccc1)n1c2cc(O)c(O)cc2c2ccc(O)c(O)c21 | 15 µM | 250 µM |  |  |
| O=C(c1ccc(-c2ccccc2)cc1)n1c2cc(O)c(O)cc2c2ccc(O)c(O)c21 | 0.6 µM | 3.2 µM |  |  |
| O=c1c2c(O)c(O)ccc2c2cc(O)c(O)cc2n1Cc1ccc(Cl)c(Cl)c1 | 197 µM | 410 µM |  |  |
| O=c1c2cc(O)c(O)cc2c2cc(O)c(O)cc2n1Cc1ccc([N+](=O)[O-])cc1 | 0.9 µM | 8.4 µM |  |  |
| O=c1c2c(O)c(O)ccc2c2cc(O)c(O)cc2n1Cc1ccc([N+](=O)[O-])cc1 | 61 µM | 309 µM |  |  |
| N#Cc1ccc(Cn2c3cc(O)c(O)cc3c3ccc(O)c(O)c32)cc1 | 0.4 µM | 275 µM |  |  |
| O=C(CCc1ccccc1)n1c2cc(O)c(O)cc2c2ccc(O)c(O)c21 | 0.4 µM | 2.3 µM |  |  |
| Oc1cc2c3ccc(O)c(O)c3n(Cc3ccccc3)c2cc1O | 2 µM | 210 µM |  |  |
| O=c1oc2c(O)c(O)cc3c(=O)oc4c(O)c(O)cc1c4c23 [ELLAGIC ACID] | 0.3 µM | 0.6 µM |  |  |
| O=C(c1cccc([N+](=O)[O-])c1)n1c2cc(O)c(O)cc2c2ccc(O)c(O)c21 | 0.6 µM | 1.5 µM |  |  |
| O=[N+]([O-])c1ccc(S(=O)(=O)n2c3cc(O)c(O)cc3c3ccc(O)c(O)c32)cc1 | 12 µM | 168 µM |  |  |
| Oc1cc2c3cc(O)c(O)cc3n(Cc3ccccc3)c2cc1O | 7 µM | 115 µM |  |  |
| Cc1cccc(Cn2c3cc(O)c(O)cc3c3ccc(O)c(O)c32)c1 | 1.7 µM | 23 µM |  |  |
| Oc1cc2nc(O)c3c(O)c(O)ccc3c2cc1O | 0.9 µM | 92 µM |  |  |
| O=c1c2cc(O)c(O)cc2c2cc(O)c(O)cc2n1Cc1ccc(Cl)c(Cl)c1 | 1.3 µM | 20 µM |  |  |
| O=C(c1ccccc1)n1c2cc(O)c(O)cc2c2ccc(O)c(O)c21 | 0.9 µM | 240 µM |  |  |
| O=c1c2c(O)c(O)ccc2c2cc(O)c(O)cc2n1Cc1ccc(S(=O)(=O)c2ccccc2)cc1 | 7.2 µM | 634 µM |  |  |
| Oc1cc2[nH]c3c(O)c(O)ccc3c2cc1O | 0.8 µM | 47 µM |  |  |
| O=c1c2cc(O)c(O)cc2c2cc(O)c(O)cc2n1Cc1ccccc1 | 5.4 µM | 390 µM |  |  |
| O=C(c1ccc2ccccc2c1)n1c2cc(O)c(O)cc2c2ccc(O)c(O)c21 | 0.5 µM | 1 µM |  |  |
| CS(=O)(=O)c1ccc(C(=O)n2c3cc(O)c(O)cc3c3ccc(O)c(O)c32)cc1 | 0.4 µM | 40 µM |  |  |

| Compound | IC50 [1] | IC50 [2] | Ki [3] | Km [3] |
| --- | --- | --- | --- | --- |
| O=c1c2cc(O)c(O)cc2c2cc(O)c(O)cc2n1Cc1ccc(S(=O)(=O)c2ccccc2)cc1 | 2 µM | 51 µM |  |  |
| Oc1cc2c3ccc(O)c(O)c3n(Cc3ccc(C(F)(F)F)cc3)c2cc1O | 9 µM | 50 µM |  |  |
| CCn1c(=O)c2cc(O)c(O)cc2c2cc(O)c(O)cc21 | 4.1 µM | > 2000 µM |  |  |
| Oc1cc2c3ccc(O)c(O)c3n(Cc3ccc(Br)cc3)c2cc1O | 3.4 µM | 374 µM |  |  |
| N#Cc1ccc(Cn2c3cc(O)c(O)cc3c3c(Br)cc(O)c(O)c32)cc1 | 0.9 µM | 6.6 µM |  |  |
| O=S(=O)(c1ccccc1)n1c2cc(O)c(O)cc2c2cc(O)c(O)cc21 | 24 µM | > 600 µM |  |  |
| CC(C)(C)c1ccc(C(=O)n2c3cc(O)c(O)cc3c3c(Br)cc(O)c(O)c32)cc1 | 12 µM | 40 µM |  |  |
| Oc1cc2c3cc(O)c(O)cc3n(Cc3cccnc3)c2cc1O | 8 µM | 108 µM |  |  |
| O=C(c1ccc(C(F)(F)F)cc1)n1c2cc(O)c(O)cc2c2ccc(O)c(O)c21 | 0.7 µM | 10 µM |  |  |
| O=C(c1ccccc1)n1c2cc(O)c(O)cc2c2cc(O)c(O)cc21 | 4 µM | 415 µM |  |  |
| Oc1cc2nc(O)c3cc(O)c(O)cc3c2cc1O | 1 µM | > 800 µM |  |  |
| CC(C)(C)c1ccc(C(=O)n2c3cc(O)c(O)cc3c3ccc(O)c(O)c32)cc1 | 0.7 µM | 50 µM |  |  |
| Oc1cc2[nH]c3cc(O)c(O)cc3c2cc1O | 1.5 µM | 58 µM | 1.06 µM and 0.53 µM | 68.1 µM and 29.2 µM |
| O=S(=O)(c1cc(Cl)ccc1Cl)n1c2cc(O)c(O)cc2c2ccc(O)c(O)c21 | 7.7 µM | 223 µM |  |  |
| Oc1cc2c3ccc(O)c(O)c3n(Cc3c(Cl)cccc3Cl)c2cc1O | 0.9 µM | 435 µM |  |  |
| O=C(c1ccc(C(F)(F)F)cc1)n1c2cc(O)c(O)cc2c2c(Br)cc(O)c(O)c21 | 2 µM | 7 µM |  |  |
| O=c1c2c(O)c(O)ccc2c2cc(O)c(O)cc2n1Cc1ccccc1 | 21 µM | 284 µM |  |  |
| CS(=O)(=O)c1ccc(C(=O)n2c3cc(O)c(O)cc3c3c(Br)cc(O)c(O)c32)cc1 | 9 µM | 4 µM |  |  |
| O=S(=O)(c1ccccc1)c1ccc(Cn2c3cc(O)c(O)cc3c3ccc(O)c(O)c32)cc1 | 0.6 µM | 317 µM |  |  |
| O=S(=O)(Cc1ccccc1)n1c2cc(O)c(O)cc2c2ccc(O)c(O)c21 | 14 µM | 78 µM |  |  |
| CCn1c(=O)c2c(O)c(O)ccc2c2cc(O)c(O)cc21 | 11 µM | 541 µM |  |  |
| Oc1cc2[nH]c3c(O)c(O)cc(Br)c3c2cc1O | 0.6 µM | 17 µM |  |  |
